Published values gathered from unrelated publications.
Lines come from different studies, so protocols differ.
Organism: Mycobacterium tuberculosis
Read-out: microbial growth

NNC(=O)c1ccncc1
MIC: 0.03 µg/mL

NNC(=O)c1ccncc1
MIC (ATCC27294 H37RV): 0.05 µg/mL

N#Cc1cc(C(F)(F)F)cc2c(=O)nc(N3CCN(CC4CC4)CC3)sc12
MIC (resazurin; H37RV): > 2 µM

CNC(=O)c1cc(Oc2ccc(NC(=O)Nc3ccc(Cl)c(C(F)(F)F)c3)cc2)ccn1
MIC (H37RV): 25 µM

CO[C@H]1/C=C/O[C@@]2(C)Oc3c(C)c(O)c4c(O)c(c(/C=N/N5CCN(C)CC5)c(O)c4c3C2=O)NC(=O)/C(C)=C\C=C\[C@H](C)[C@H](O)[C@@H](C)[C@@H](O)[C@@H](C)[C@H](OC(C)=O)[C@@H]1C
MIC (ATCC27294 H37RV): < 0.1 µg/mL

CC[C@@H](CO)NCCN[C@@H](CC)CO
MIC (ATCC27294 H37RV; 7 days): 1 µg/mL

CC(=O)O[C@H]1C[C@@]2(C)[C@@H](C[C@@H](O)[C@H]3[C@@]4(C)CC[C@@H](O)[C@@H](C)[C@@H]4CC[C@@]32C)/C1=C(\CCC=C(C)C)C(=O)O
MIC (resazurin; H37RA; 14 days): 4 µg/mL

O=C1C(=NNc2nc(-c3ccccc3)cs2)C(N=Cc2ccc(O)c(O)c2)=NN1c1ccccc1
MIC (resazurin; H37RV): 3.12 µg/mL

CO[C@H]1/C=C/O[C@@]2(C)Oc3c(C)c(O)c4c(O)c(c(/C=N/N5CCN(C)CC5)c(O)c4c3C2=O)NC(=O)/C(C)=C\C=C\[C@H](C)[C@H](O)[C@@H](C)[C@@H](O)[C@@H](C)[C@H](OC(C)=O)[C@@H]1C
MIC (W4): 0.016 µM

C[C@@H]([C@H](N)C(=O)N[C@H](C(=O)O)[C@H]1O[C@@H](n2ccc(=O)[nH]c2=O)[C@H](O)[C@@H]1O)[C@H](O)c1ccc(O)cn1
MIC (H37RV; 14 days): > 50 µg/mL

O=C1C(=NNc2nc(-c3ccccc3)cs2)C(N=Cc2ccc([N+](=O)[O-])cc2)=NN1c1ccccc1
MIC (resazurin; H37RV; 5 days): 50.5 µM

COC(=O)c1cc(-c2cccc(NC(=O)Nc3cccc(Cl)c3Cl)c2)on1
MIC (ATCC27294 H37RV; 7 days): 0.5 µg/mL

CC1=NN(CNc2c(O)c(S(=O)(=O)O)cc3ccccc23)C(=O)C1=NNn1c(-c2ccccc2)nc2ccccc2c1=O
MIC (resazurin; H37RV): 20.9 µM

COc1ccc2cc1Oc1cc(ccc1OC)CCC(N[C@H]1CCCc3ccccc31)CCCC2 (some centres unmarked)
MIC (broth dilution; H37RV): > 100 µg/mL

Cc1ccc2nc(C)c(C(=O)NCc3ccc(S(F)(F)(F)(F)F)cc3)n2c1
MIC (H37RV; 5 days): 0.014 µM

CCCCCCC/C=C\C(O)C#CC#CC(=O)CCOC (centres unmarked)
MIC (resazurin; ATCC35801 ERDMAN; 7 days): > 60 µg/mL

Cc1ccc(C)n1-c1ccc(-c2nnc(S)s2)cc1
MIC (broth dilution; H37RV; 21 days): 1 µg/mL

CC(C)[C@H]1CO[C@]23CCN(Cc4ccc(C(F)(F)F)cc4)C[C@H]2CCC(=O)N13
MIC (resazurin; H37RV; 7 days): 0.13 µM

CCc1nc2ccc(Cl)cn2c1C(=O)NCc1ccc(S(F)(F)(F)(F)F)cc1
MIC (H37RV; 5 days): 0.014 µM

O=[N+]([O-])c1cn2c(n1)OC[C@@H](OCc1ccc(N3CCCCC3)nc1)C2
MIC (H37RV): 0.4 to 0.8 µg/mL

COC(=O)c1cc(-c2cccc(NC(=O)Nc3cc(OC)ccc3OC)c2)on1
MIC (ATCC27294 H37RV; 7 days): 0.5 µg/mL

C[C@@H]1CN(CC2CCCCC2)C[C@H](C)N1c1nc(=O)c2cc(C(F)(F)F)cc(C#N)c2s1
MIC (resazurin; H37RV): > 2 µM

O=C(C1CCCN(S(=O)(=O)c2ccc([N+](=O)[O-])cc2)C1)N1CCN(C(c2ccc(F)cc2)c2ccc(F)cc2)CC1 (centres unmarked)
MIC (ATCC27294 H37RV): > 25 µg/mL

COc1ccc(Cc2c(C)c(C#N)c3[nH]c4ccccc4n3c2=O)cc1
MIC (broth dilution; H37RV): 0.25 µg/mL

Cc1ccc(C)n1-c1ccc(-c2nnc(-c3ccc(O)cc3)[nH]2)cc1
MIC (broth dilution; H37RV; 21 days): 16 µg/mL

COC1C(O)C(n2ccc(=O)[nH]c2=O)OC1C(OC1OC(C(=O)NC2CCCCNC2=O)=CC(O)C1O)C(N)=O (centres unmarked)
MIC (resazurin; H37RV): 12.5 µg/mL

CO[C@H]1/C=C/O[C@@]2(C)Oc3c(C)c(O)c4c(O)c(c(/C=N/N5CCN(C)CC5)c(O)c4c3C2=O)NC(=O)/C(C)=C\C=C\[C@H](C)[C@H](O)[C@@H](C)[C@@H](O)[C@@H](C)[C@H](OC(C)=O)[C@@H]1C
MIC (ATCC27294 H37RV; 8 days): 0.06 µg/mL

CC[C@@H](CO)NCCN[C@@H](CC)CO
MIC (H37RV; 5 days): 6.6 µM

Cc1c(Cc2cccc(Cl)c2)c(=O)n2c([nH]c3ccccc32)c1C#N
MIC (broth dilution; H37RV): > 128 µg/mL

COc1nc2ccc(Br)cc2cc1[C@@H](c1ccccc1)[C@@](O)(CCN(C)C)c1cccc2ccccc12
MIC (resazurin; H37RV; 14 days): 0.51 µM

NNC(=O)c1ccncc1
MIC (ATCC27294 H37RV; 7 days): 0.03 µg/mL

N=C(N)Cc1ccc(NC(=O)c2ccc(C(=O)Nc3ccc(CC(=N)N)cc3)cc2)cc1
MIC (H37RV; 7 days): 1 µg/mL

C[C@@H](O)[C@H]1C(=O)N2C(C(=O)O)=C(SCCN=CN)C[C@H]12
MIC (resazurin; H37RA; 14 days): 16 µg/mL

COC(=O)c1cc(-c2cccc(NC(=O)Nc3ccc(F)cc3)c2)on1
MIC (ATCC27294 H37RV; 7 days): 0.5 µg/mL

[H]/N=C(/N)N[C@H]1[C@H](O)[C@@H](O)[C@H](O[C@@H]2O[C@@H](C)[C@](O)(C=O)[C@H]2O[C@@H]2O[C@@H](CO)[C@H](O)[C@@H](O)[C@@H]2NC)[C@@H](N/C(N)=N\[H])[C@@H]1O
MIC (H37RV; 5 days): 1.5 µM

CC[C@H]1OC(=O)[C@H](C)[C@@H](O[C@H]2C[C@@](C)(OC)[C@@H](O)[C@H](C)O2)[C@H](C)[C@@H](O[C@@H]2O[C@H](C)C[C@H](N(C)C)[C@H]2O)[C@](C)(OC)C[C@@H](C)C(=O)[C@H](C)[C@@H](O)[C@]1(C)O
MIC (resazurin; H37RA; 14 days): 8 µg/mL

COC(=O)c1cc(-c2cccc(NC(=S)Nc3ccc([N+](=O)[O-])cc3)c2)on1
MIC (ATCC27294 H37RV; 7 days): 2 µg/mL

CC(C)=CCC/C(C)=C/COCCOC1C2CC3CC(C2)CC1C3 (centres unmarked)
MIC: 50 µg/mL

NNC(=O)c1ccncc1
MIC (H37RV): 0.05 µg/mL

COC(=O)c1cc(-c2cccc(NC(=O)Nc3cc(Cl)ccc3Cl)c2)on1
MIC (ATCC27294 H37RV; 7 days): 2 µg/mL

CC1CCC2(CC1)SCC(=O)N2NC(=O)c1[nH]c2ccc(Cl)cc2c1-c1ccccc1 (centres unmarked)
MIC (ATCC27294 H37RV): 31 µM

CO[C@H]1/C=C/O[C@@]2(C)Oc3c(C)c(O)c4c(O)c(c(/C=N/N5CCN(C)CC5)c(O)c4c3C2=O)NC(=O)/C(C)=C\C=C\[C@H](C)[C@H](O)[C@@H](C)[C@@H](O)[C@@H](C)[C@H](OC(C)=O)[C@@H]1C
MIC (H37RV): 0.009 µM

COC(=O)c1cc(-c2cccc(NC(=S)Nc3ccc(Cl)cc3)c2)on1
MIC (ATCC27294 H37RV; 7 days): 1 µg/mL

O=C(NN1C(=O)CSC12CCCC2)c1[nH]c2ccc(Cl)cc2c1-c1ccccc1
MIC (ATCC27294 H37RV): 1000 µM

NNC(=O)c1ccncc1
MIC (broth dilution; H37RV; 21 days): 0.25 µg/mL

NC(=O)c1cnccn1
MIC (resazurin; H37RV): 3.12 µg/mL

CC1CCC2(CC1)SC(C)C(=O)N2NC(=O)c1[nH]c2ccc(Cl)cc2c1-c1ccccc1 (centres unmarked)
MIC (ATCC27294 H37RV): 1000 µM

Cc1ccc(CN2CC[C@]34OC[C@H](C(C)C)N3C(=O)CC[C@@H]4C2)cc1
MIC (H37RV): 1.66 µM

COc1cccc(C=NC2=NN(c3ccccc3)C(=O)C2=NNc2nc(-c3ccccc3)cs2)c1
MIC (resazurin; H37RV): 12.5 µg/mL

C=C[C@@H](O)C#CC#C[C@@H](O)/C=C\CCCCCCC
MIC (resazurin; ATCC35801 ERDMAN; 7 days): 6 µg/mL
